Source: PubChem BioAssay
Runt-SMMHC FRET: blocks binding of human RUNX1 Runt domain to CBFb-SMMHC. Cerulean-Runt/Venus-CBFb-SMMHC FRET ratio 530/480, 1 h. inhibition, % at 20 µM. actives 0.74% (n = 220,000). Q01196+Q13951;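 active = mean inhibition across duplicate retests at 20 µM reaching about 50%, limit read from the data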;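 note: 0% = DMSO wells and 100% = wells with excess untagged CBFb-SMMHC; inhibitors lower the FRET ratio by blocking Runt binding to CBFb-SMMHC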
HDAC3 inhib: inhibitors of human histone deacetylase 3; inhibition, % at 8.3 µM; AID 2718; actives 0.15% (n = 320,000); recombinant HDAC3, fluorogenic peptide/trypsin coupled, fluorescence; in the data active = inhibition above about 26%, passing the limit was not always enough; inconclusive = no clear call, values can overlap the other calls
Target sequence (O15379 whole entry, looked up): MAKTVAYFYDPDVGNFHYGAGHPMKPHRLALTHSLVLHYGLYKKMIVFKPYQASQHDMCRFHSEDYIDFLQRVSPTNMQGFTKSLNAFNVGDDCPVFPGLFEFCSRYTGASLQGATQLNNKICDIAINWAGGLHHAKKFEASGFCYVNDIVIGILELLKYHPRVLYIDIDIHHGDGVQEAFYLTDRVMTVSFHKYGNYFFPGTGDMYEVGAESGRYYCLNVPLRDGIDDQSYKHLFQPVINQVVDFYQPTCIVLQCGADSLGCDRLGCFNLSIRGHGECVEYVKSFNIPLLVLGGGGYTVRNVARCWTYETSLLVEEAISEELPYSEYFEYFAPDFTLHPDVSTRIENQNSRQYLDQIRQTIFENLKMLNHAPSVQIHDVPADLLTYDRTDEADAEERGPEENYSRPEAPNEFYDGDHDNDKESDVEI
RanGTP-Impb inh: inhibitors of RanGTP-importin-beta interaction, primary screen, biochemical, FRET, CFP-Ran, YFP-importin-beta, homogeneous; actives 1.1% (n = 300,000); inhibition, % (concentration not given with the values); cell-free CFP-Ran/YFP-importin-beta FRET ratio; AID 2216;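 active = more than half of the replicate wells show a fall in the fluorescence ratio signal beyond about 16%, limit read from the data, passing the limit was not always enough; inconclusive = exactly half of the replicate wells pass the set limit; inactive = fewer than half of replicates pass the limit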;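 note: 0% = DMSO wells and 100% = Ran loaded with GDP instead of GTP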
CaV13 ICDI inh: Disruptors of the CACNA1D IQ motif to Ca2+-dependent inactivation inhibitor domain association, primary screening, Förster resonance energy transfer in intact living … | HEK cells, CFP/YFP FRET ICDI-IQ, plate reader, 10 min; percent FRET-ratio fall versus neutral wells | inhibition, % at 12.3 µM | actives 0.098% (n = 340,000) | AID 743397;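 active = mean replicate inhibition of at least 30% and at least 1% of replicates passing that level; inconclusive = only one of the two criteria is met; inactive = neither criterion is met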;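 note: 0% = median of the neutral control wells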
Runt-CBFb FRET: inhibitors of human RUNX1 Runt domain binding to CBFb; Q01196+Q13951; Cerulean-Runt/Venus-CBFb FRET ratio 530/480, 1 h; inhibition, % at 20 µM; actives 0.46% (n = 220,000); AID 1496;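 active = inhibition over about 50% at 20 µM in the single-dose screen, limit read from the data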;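 note: 0% = DMSO wells and 100% = excess unlabeled CBFb competitor control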
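Assay system: Cerulean-Runt domain fusion protein, energy donor; Signal: fluorescence energy transfer, 422 nm excitation, 530/480 nm emission; Timing: 1 h compound exposure, room temperature; Control set: unlabeled CBFb; Medium: Tris buffer pH 7.5 with salts and BSA; Compound: single test concentration of 20 µM, 1% DMSO final; Probe or stimulus: Venus-CBFb 100 nM.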
LANA-H2B inh: blocks KSHV LANA binding to histone H2A/H2B | cell-free LANA-H2A/H2B peptide, fluorescence polarization | inhibition, % (test concentration not listed) | actives 0.6% (n = 320,000); in the data active = inhibition mostly above about 10%, no sharp cut-off; inactive = mostly below about 6.7%
YIC counter: counter-screen YIC FRET for RanGTP-importin-beta inhibitors. shares compounds with RanGTP-Impb inh. Purified YIC probe, intramolecular FRET ratio YFP/CFP. IC50, µM. actives 40% (n = 1,000);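 active = fitted half-maximal inhibitory concentration no more than tenfold above the top dose tested; inconclusive = flat fit with 30 to 70% activity, or poor fit; inactive = half-maximal concentration beyond tenfold above the top dose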
Active calls of the source: *; ? = inconclusive; · = no result shown. A selection: hits, their analogues and other compounds. The true share with any hit is near 1.9%.

SMILES | Runt-SMMHC FRET | HDAC3 inhib | RanGTP-Impb inh | CaV13 ICDI inh | Runt-CBFb FRET | LANA-H2B inh | YIC counter
O=C(NCCCN1CCOCC1)c1ccc(CNS(=O)(=O)c2ccc(F)cc2)cc1 | -2.6 | -4.0 | 10.0 | -8.6 | 0.8 | -2.0 | ·
O=C(Oc1ccc2c3c(c(=O)oc2c1)CCCC3)c1ccco1 | 165.5* | -3.5 | 16.6* | · | 129.6* | -0.7 | 19.6*
N#C/C(=C/c1ccc(O)c(O)c1)c1nc2ccccc2[nH]1 | · | 4.4 | 38.5* | -5.2 | · | -8.3 | 3.93*
CSCC(C)N1CCC(N2CCC(C(=O)NCc3ccccn3)CC2)CC1 (stereo not given) | · | -3.7 | 18.9* | -4.6 | · | 13.6 | >50
CC1(C)CC(=O)C/C(=N\NC(=O)Cc2ccccc2)C1 | 1.2 | -0.2 | 26.4* | -2.7 | 2.9 | 3.0 | >50
Cc1ccc(C(=O)NNC2CC(=O)N(c3ccc4c(c3)OCCO4)C2=O)cc1 (stereo not given) | 3.7 | 3.2 | 17.5* | -4.7 | · | 6.6 | >50
Cc1ccc(CCNC(=O)CN(C)S(=O)(=O)c2ccc3c(c2)c(=O)n(C)c(=O)n3C)cc1 | -0.8 | -3.9 | 4.7 | -6.9 | 2.9 | -1.4 | ·
O=C(c1ccc2ccccc2n1)N1CCN(S(=O)(=O)c2ccc(Cl)cc2)CC1 | · | 7.2 | · | -5.1 | · | 4.7 | ·
CC1CC(C)CN(c2cc(=O)n(Cc3ccc(F)cc3)c(=O)[nH]2)C1 (stereo not given) | -2.0 | 1.0 | 60.5* | -2.8 | -0.3 | -2.7 | >50
CCOC(=O)c1ccc(NC(=O)CN2C(=O)CSCC2=O)cc1 | 3.6 | 0.4 | 0.4 | -5.2 | 2.9 | -9.2 | ·
OCCNc1nc(-c2ccccc2)nc2ccccc12 | 1.7 | 0.7 | 17.5* | -1.7 | 1.2 | 7.7 | >50
CN(C(=O)CSc1nc(N)nn1-c1ccccc1)c1ccccc1 | -1.0 | -6.2 | 4.0 | -5.2 | 2.2 | -0.7 | ·
CSC(=NS(=O)(=O)c1ccccc1)NNC(=O)c1c(-c2c(Cl)cccc2Cl)noc1C | · | · | · | -9.6 | · | · | ·
NS(=O)(=O)c1ccc(CNC(=O)C2CCCCC2)cc1 | -8.8 | -7.4 | 2.5 | -8.6 | 0.2 | -4.1 | ·
COc1ccc(C2SCC(=O)N2c2ccc(F)cc2)cc1 (stereo not given) | · | 3.5 | -1.0 | -4.8 | · | 1.0 | ·
O=C(NNc1c2ccccc2nc2ccccc12)C(O)c1ccccc1 (stereo not given) | 14.2 | -1.7 | 33.7* | -1.1 | 9.2 | 3.0 | >50
CC(C)NC(=O)C1CC=CCC1C(=O)O (stereo not given) | 2.4 | -4.3 | 25.4* | -6.1 | 0.0 | 1.6 | >50
O=C(N/N=C/c1ccc(COc2ccc(Br)cc2)o1)c1ccco1 | -1.1 | -0.5 | -1.6 | -2.5 | -3.4 | 0.0 | ·
CC(=O)Nc1nc2c(F)cccc2s1 | · | 6.7 | -0.6 | -3.1 | · | 6.6 | ·
CC(=O)OCc1nc2ccccc2s1 | 1.0 | -2.3 | ? | -4.2 | -0.5 | 5.2 | ·
OCCNc1c2ccccc2nc2ccccc12 | 116.4* | -10.8 | 39.9* | 50.9* | 108.8* | -0.1 | 4.89*
N#Cc1c(N)sc(=S)c2c1CCN(Cc1ccccc1)C2 | 31.2 | · | · | · | 25.4 | · | ·
COc1ccc(N=Cc2cc(Cc3ccccc3Cl)cc([N+](=O)[O-])c2O)cc1OC | -15.0 | 1.8 | 15.6* | · | -6.4 | -1.9 | >50
CCN(CC)S(=O)(=O)c1ccc(OC)c(NC(=O)C2CC(=O)N(c3ccc(C)cc3)C2)c1 (stereo not given) | 1.5 | -2.0 | 29.1* | -6.8 | -2.8 | -2.3 | >50
CCN1CCc2c(sc(N)c2C#N)C1 | 110.0* | -3.0 | 34.1* | · | 42.8 | -5.6 | 18.2*
SMILES | Runt-SMMHC FRET | HDAC3 inhib | RanGTP-Impb inh | CaV13 ICDI inh | Runt-CBFb FRET | LANA-H2B inh | YIC counter
CCOCCCNC(=O)NC(=O)CN1CCN(S(=O)(=O)c2ccc3c(c2)OCCO3)CC1 | 1.9 | 5.7 | 19.1* | -4.7 | 0.7 | 0.7 | >50
O=C(NC1CCCCCC1)c1ccc2nc3cc(Cl)ccc3c(=O)n2c1 | 0.4 | 2.7 | 12.0 | 1.5 | 6.8 | -0.8 | ·
CCOC(=O)c1ccc(N2C(=O)c3n[nH]c(C)c3C2c2cccnc2)cc1 (stereo not given) | 3.8 | 0.3 | 0.3 | · | 0.4 | -3.6 | ·
CCOC(=O)C1=C(C)NC2=C(C(=O)C(C(=O)OCC)C(c3ccc(OC)cc3)C2)C1c1ccccn1 (stereo not given) | 74.7* | -7.7 | 18.0* | -2.6 | 39.0 | -0.5 | 27.5*
CC(=O)Oc1ccc(Cn2c(C)c(C(=O)NCc3ccc4c(c3)OCCO4)sc2=O)cc1 | · | · | · | -6.3 | · | · | ·
COC(=O)[C@@]1(C)[C@H]2C(=O)N(C)C(=O)[C@H]2[C@H]2CN=C(SCc3ccc(Cl)cc3)N21 | · | · | · | -6.6 | · | · | ·
CCOCCCn1c(=N)c(C(=O)NCCN2CCOCC2)cc2c(=O)n3cccc(C)c3nc21 | · | -166.6 | · | 15.4 | · | -4.2 | ·
O=C(c1cc2c(=O)n3ccccc3nc2s1)N1CCN(c2cccc(Cl)c2)CC1 | · | -15.8 | 29.4* | -3.6 | · | 1.9 | >50
CC(C)c1cc(C(=O)N2CCCC(CCC(=O)N3CCN(c4ccccn4)CC3)C2)no1 (stereo not given) | -2.2 | 0.7 | 1.1 | -2.7 | 2.3 | 0.6 | ·
Cc1cccc(CSC2=NN3CCCC(=O)N=C3S2)c1 | 1.0 | -2.1 | 1.1 | -9.0 | -2.8 | -2.5 | ·
Cc1cc(C)cc(N(C(C)C(=O)N2CCCC2)S(C)(=O)=O)c1 (stereo not given) | · | 3.8 | 0.5 | -5.5 | · | -2.4 | ·
Fc1ccc(N/N=C/C=C/c2ccccc2)c(F)c1 | 1.3 | 6.3 | 20.0* | -4.7 | 1.2 | -0.9 | >50
COc1cc(NC(=O)c2cc(-c3ccc(C)cc3)on2)cc(OC)c1OC | · | -2.0 | 1.7 | -1.3 | · | -0.2 | ·
Cc1ccc(C(=O)NCc2ccco2)cc1S(=O)(=O)N1CCOCC1 | -11.1 | -2.2 | 25.2* | -3.5 | · | 4.5 | >50
CCOc1ccc(-n2c(N)c(C(=O)NCc3ccco3)c3nc4ccccc4nc32)cc1 | 86.0* | -18.6 | 25.1* | · | 34.7 | 3.9 | 20.8*
Cc1c(OCC(=O)NCc2ccncc2)ccc2c3c(c(=O)oc12)CCC3 | · | -5.6 | 17.0* | -7.2 | · | -2.5 | >50
Nc1nc(N2CCOCC2)nc(N(c2ccccc2)c2ccccc2)n1 | 1.1 | -1.5 | 20.7* | -6.2 | 2.1 | 0.4 | >50
COc1ccc(/C=C/C(=O)c2cc(Cl)ccc2O)c(OC)c1 | -2.1 | -2.6 | 0.7 | -5.0 | -0.2 | -0.8 | ·
O=[N+]([O-])c1ccc(S(=O)(=O)Nc2nnc(C3CCCCC3)s2)cc1 | · | 7.4 | 19.7* | -3.4 | · | -8.4 | >50
Nc1ccc2nc(-c3ccccc3)c(-c3ccccc3)nc2c1 | · | -3.1 | -14.0 | -13.0 | · | 7.2 | ·
COc1ccc(OCC(=O)NNc2c3ccccc3nc3ccccc23)cc1 | 8.8 | -3.2 | 27.4* | -2.9 | 6.4 | 2.8 | >50
O=C(Cn1c(=O)c2cccn2c2cccnc21)NCCCN1CCN(c2ccc(F)cc2)CC1 | · | -0.4 | 31.5* | -2.4 | · | 5.6 | >50
